Source: ChEMBL document CHEMBL1154032, “Substituted pyrimidines as cannabinoid CB1 receptor ligands” (Bioorg Med Chem Lett, 2009)

biological target: Cannabinoid receptor 2 (Homo sapiens, UniProt P34972); assay: Displacement of [3H]WIN-55212-2 from human recombinant CB2 receptor expressed in CHOK1 cells by liquid scintillation spectrometry; assay type: cell-based, CHO-K1
Procedure, shortened: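 Membranes from CHO K-1 cells transfected with human CB2, prepared as for brain tissue (TME buffer pH 7.4, 48,000g spin). About 10 µg membrane incubated with 3 nM [3H]WIN55,212-2 and graded ligand concentrations in TME with 0.5% fatty-acid-free BSA, 1 h at 30 °C. Filtered over PEI-soaked GF/B, washed five times ice-cold. IC50 from nonlinear regression, triplicate.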

Cannabinoid receptor 2, sequence (P34972 whole entry): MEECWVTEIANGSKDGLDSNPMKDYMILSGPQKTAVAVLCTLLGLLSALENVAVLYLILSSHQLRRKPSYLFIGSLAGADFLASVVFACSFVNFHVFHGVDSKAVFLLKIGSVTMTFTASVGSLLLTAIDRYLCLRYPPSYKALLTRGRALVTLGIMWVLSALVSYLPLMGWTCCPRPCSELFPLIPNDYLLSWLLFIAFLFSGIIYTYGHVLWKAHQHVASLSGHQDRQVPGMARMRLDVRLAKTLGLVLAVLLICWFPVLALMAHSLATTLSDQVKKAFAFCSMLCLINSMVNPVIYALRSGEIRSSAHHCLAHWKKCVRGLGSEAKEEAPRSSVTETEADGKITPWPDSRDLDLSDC

`CCCCNc1cc(N[C@@H](C)[C@@H](Cc2ccc(Cl)cc2)c2cccc(Br)c2)ncn1` showed an IC50 of 2960 nM.

biological target: Cannabinoid receptor 1 (Rattus norvegicus, UniProt P20272); assay: Displacement of [3H]CP-55940 from cannabinoid CB1 receptor in Sprague-Dawley rat cerebellar membrane by liquid scintillation spectrometry; parameters: species or system Cerebellum
Procedure, shortened: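 About 10 µg membrane incubated with 3 nM [3H]CP55,940, graded ligand concentrations, TME with 0.5% fatty-acid-free BSA, 1 h at 30 °C. PEI-soaked GF/B filtration, five ice-cold washes. IC50 by nonlinear regression, triplicate.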

Cannabinoid receptor 1, sequence (P20272 whole entry): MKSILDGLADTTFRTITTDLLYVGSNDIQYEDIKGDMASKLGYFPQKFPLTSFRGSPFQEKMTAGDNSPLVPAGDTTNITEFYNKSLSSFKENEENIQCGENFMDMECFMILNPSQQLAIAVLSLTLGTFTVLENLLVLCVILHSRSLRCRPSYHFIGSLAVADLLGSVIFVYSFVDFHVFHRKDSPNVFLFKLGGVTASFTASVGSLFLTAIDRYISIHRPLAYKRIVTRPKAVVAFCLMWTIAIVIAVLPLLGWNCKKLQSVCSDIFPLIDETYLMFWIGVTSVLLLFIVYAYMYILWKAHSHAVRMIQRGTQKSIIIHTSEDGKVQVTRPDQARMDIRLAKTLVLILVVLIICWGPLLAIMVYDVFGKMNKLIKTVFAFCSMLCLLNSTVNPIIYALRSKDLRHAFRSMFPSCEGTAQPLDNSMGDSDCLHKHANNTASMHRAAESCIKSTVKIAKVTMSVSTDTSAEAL

Point of comparison: `Cc1nc(NC2CCCC2)cc(N[C@@H](C)[C@@H](Cc2ccc(Cl)cc2)c2cccc(Br)c2)n1`, IC50 98.6 nM. Against it:
- CCCNc1cc(N[C@@H](C)[C@@H](Cc2ccc(Cl)cc2)c2cccc(Br)c2)ncn1 — 2-fold lower, 48.1 nM
- C[C@H](Nc1cc(N2CCCCCC2)ncn1)[C@@H](Cc1ccc(Cl)cc1)c1cccc(Br)c1 — within 1.5-fold, 94.4 nM
- Cc1nc(NC2CCCCC2)cc(N[C@@H](C)[C@@H](Cc2ccc(Cl)cc2)c2cccc(Br)c2)n1 — 4.5-fold lower, 22.1 nM
- C[C@H](Nc1cc(NCC2CCCCC2)ncn1)[C@@H](Cc1ccc(Cl)cc1)c1cccc(Br)c1 — within 1.5-fold, 70.5 nM
- Clc1ccc(C[C@H](CNc2cc(N3CCCCC3)ncn2)c2cccc(Br)c2)cc1 — within 1.5-fold, 71.1 nM
- CCCCNc1cc(N[C@@H](C)[C@@H](Cc2ccc(Cl)cc2)c2cccc(Br)c2)nc(C)n1 — within 1.5-fold, 82 nM
- CSc1nc(NC2CCCCC2)cc(N[C@@H](C)[C@@H](Cc2ccc(Cl)cc2)c2cccc(Br)c2)n1 — 1.7-fold lower, 57.3 nM
- CC(C)CNc1cc(N[C@@H](C)[C@@H](Cc2ccc(Cl)cc2)c2cccc(Br)c2)ncn1 — 1.6-fold higher, 155 nM
- C[C@H](Nc1cc(NCc2ccccn2)ncn1)[C@@H](Cc1ccc(Cl)cc1)c1cccc(Br)c1 — 2.7-fold higher, 264 nM
- CCCCc1cc(N[C@@H](C)[C@@H](Cc2ccc(Cl)cc2)c2cccc(Br)c2)ncn1 — within 1.5-fold, 73.8 nM
- C[C@H](Nc1cc(Nc2ccccc2)ncn1)[C@@H](Cc1ccc(Cl)cc1)c1cccc(Br)c1 — within 1.5-fold, 67.4 nM
- C[C@H](Nc1cc(NC2CCCCCC2)nc(C(F)(F)F)n1)[C@@H](Cc1ccc(Cl)cc1)c1cccc(Br)c1 — 2.5-fold lower, 38.9 nM
- CCCCNc1cc(N[C@@H](C)[C@@H](Cc2ccc(Cl)cc2)c2cccc(Br)c2)ncn1 — 6-fold lower, 16.3 nM
- Cc1nc(N[C@@H](C)[C@@H](Cc2ccc(Cl)cc2)c2cccc(Br)c2)cc(N(C)C)n1 — within 1.5-fold, 130 nM
- C[C@H](Nc1cc(NC2CCCCC2)nc(C(F)(F)F)n1)[C@@H](Cc1ccc(Cl)cc1)c1cccc(Br)c1 — 4.4-fold lower, 22.4 nM
- CCCCCCNc1cc(N[C@@H](C)[C@@H](Cc2ccc(Cl)cc2)c2cccc(Br)c2)ncn1 — 3.5-fold higher, 342 nM
- CCCCCOc1cc(N[C@@H](C)[C@@H](Cc2ccc(Cl)cc2)c2cccc(Br)c2)ncn1 — 2.1-fold higher, 203 nM
- CCCCCCOc1cc(N[C@@H](C)[C@@H](Cc2ccc(Cl)cc2)c2cccc(Br)c2)ncn1 — within 1.5-fold, 135 nM
- C[C@H](Nc1cc(NC2CCCCC2)ncn1)[C@@H](Cc1ccc(Cl)cc1)c1cccc(Br)c1 — 3.6-fold lower, 27.6 nM
- CC[C@H](Nc1cc(N2CCCCC2)ncn1)[C@@H](Cc1ccc(Cl)cc1)c1cccc(Br)c1 — 2.9-fold higher, 285 nM
- C[C@H](Nc1cc(N2CCC(C(F)(F)F)CC2)ncn1)[C@@H](Cc1ccc(Cl)cc1)c1cccc(Br)c1 — within 1.5-fold, 75 nM
- CSc1nc(N[C@@H](C)[C@@H](Cc2ccc(Cl)cc2)c2cccc(Br)c2)cc(N2CCCCC2)n1 — within 1.5-fold, 109 nM
- CC[C@H](Nc1cc(NC2CCCCC2)ncn1)[C@@H](Cc1ccc(Cl)cc1)c1cccc(Br)c1 — 5.8-fold higher, 569 nM
- CC(C)CCNc1cc(N[C@@H](C)[C@@H](Cc2ccc(Cl)cc2)c2cccc(Br)c2)ncn1 — within 1.5-fold, 113 nM
- CSc1nc(NC2CCCCCC2)cc(N[C@@H](C)[C@@H](Cc2ccc(Cl)cc2)c2cccc(Br)c2)n1 — 3-fold lower, 33 nM
- Clc1ccc(C[C@H](CNc2cc(NC3CCCCCC3)ncn2)c2cccc(Br)c2)cc1 — 16-fold higher, 1540 nM
- C[C@H](Nc1cc(NCc2ccccc2)ncn1)[C@@H](Cc1ccc(Cl)cc1)c1cccc(Br)c1 — 2-fold higher, 195 nM
- CCN(C)c1cc(N[C@@H](C)[C@@H](Cc2ccc(Cl)cc2)c2cccc(Br)c2)ncn1 — within 1.5-fold, 106 nM
- C[C@H](Nc1cc(Nc2ccc(F)cc2)ncn1)[C@@H](Cc1ccc(Cl)cc1)c1cccc(Br)c1 — within 1.5-fold, 97.8 nM
- CC[C@H](Nc1cc(NC2CCCC2)ncn1)[C@@H](Cc1ccc(Cl)cc1)c1cccc(Br)c1 — 1.6-fold lower, 63.2 nM
- CC1CC(C)CN(c2cc(N[C@@H](C)[C@@H](Cc3ccc(Cl)cc3)c3cccc(Br)c3)ncn2)C1 (some centres not stated) — 2.9-fold higher, 283 nM
- COc1cc(N[C@@H](C)[C@@H](Cc2ccc(Cl)cc2)c2cccc(Br)c2)ncn1 — within 1.5-fold, 136 nM
- Cc1nc(NCc2ccc(C(F)(F)F)cc2)cc(N[C@@H](C)[C@@H](Cc2ccc(Cl)cc2)c2cccc(Br)c2)n1 — 1.6-fold higher, 160 nM
- C[C@H](Nc1cc(NC2CCCCCC2)ncn1)[C@@H](Cc1ccc(Cl)cc1)c1cccc(Br)c1 — 2.2-fold lower, 45.3 nM
- CCCCC(CC)CNc1cc(N[C@@H](C)[C@@H](Cc2ccc(Cl)cc2)c2cccc(Br)c2)ncn1 (some centres not stated) — within 1.5-fold, 103 nM
- CCCCNc1cc(N[C@@H](C)[C@@H](Cc2ccc(Cl)cc2)c2cccc(Br)c2)nc(SC)n1 — within 1.5-fold, 69.6 nM
- C[C@H](Nc1cc(C2CCCCC2)ncn1)[C@@H](Cc1ccc(Cl)cc1)c1cccc(Br)c1 — 1.6-fold lower, 63.1 nM
- C[C@H](Nc1cc(N2CCCCC2)ncn1)[C@@H](Cc1ccc(Cl)cc1)c1cccc(Br)c1 — 4.7-fold lower, 21 nM
- CC[C@H](Nc1cc(NC2CCCCCC2)ncn1)[C@@H](Cc1ccc(Cl)cc1)c1cccc(Br)c1 — 6.5-fold higher, 636 nM
- C[C@H](Nc1cc(NC2CCCC2)ncn1)[C@@H](Cc1ccc(Cl)cc1)c1cccc(Br)c1 — 4-fold lower, 24.7 nM
- CC1CCN(c2cc(N[C@@H](C)[C@@H](Cc3ccc(Cl)cc3)c3cccc(Br)c3)ncn2)CC1 — within 1.5-fold, 76.5 nM
- Cc1nc(N[C@@H](C)[C@@H](Cc2ccc(Cl)cc2)c2cccc(Br)c2)cc(N2CCCCC2)n1 — 3.4-fold lower, 28.9 nM
- Cc1nc(NC2CCCCCC2)cc(N[C@@H](C)[C@@H](Cc2ccc(Cl)cc2)c2cccc(Br)c2)n1 — within 1.5-fold, 66.5 nM
- C[C@H](Nc1cc(OCC2CCCCC2)ncn1)[C@@H](Cc1ccc(Cl)cc1)c1cccc(Br)c1 — within 1.5-fold, 136 nM
- C[C@H](Nc1cc(N2CCCC2)ncn1)[C@@H](Cc1ccc(Cl)cc1)c1cccc(Br)c1 — within 1.5-fold, 116 nM
- C[C@H](Nc1cc(NCC2CCCO2)ncn1)[C@@H](Cc1ccc(Cl)cc1)c1cccc(Br)c1 (some centres not stated) — within 1.5-fold, 115 nM
- C[C@H](Nc1cc(C2CCCC2)ncn1)[C@@H](Cc1ccc(Cl)cc1)c1cccc(Br)c1 — 2.5-fold lower, 39.8 nM
- CCC(CC)Nc1cc(N[C@@H](C)[C@@H](Cc2ccc(Cl)cc2)c2cccc(Br)c2)ncn1 — within 1.5-fold, 93.6 nM
- CCCCOc1cc(N[C@@H](C)[C@@H](Cc2ccc(Cl)cc2)c2cccc(Br)c2)ncn1 — within 1.5-fold, 76.6 nM
- CCCCNc1cc(N[C@@H](C)[C@@H](Cc2ccc(Cl)cc2)c2cccc(Br)c2)nc(C(F)(F)F)n1 — 2.3-fold lower, 43.5 nM
- CCCCCNc1cc(N[C@@H](C)[C@@H](Cc2ccc(Cl)cc2)c2cccc(Br)c2)ncn1 — 2-fold higher, 195 nM
- CCCCCNc1cc(N[C@@H](C)[C@@H](Cc2ccc(Cl)cc2)c2cccc(Br)c2)nc(C(F)(F)F)n1 — 1.7-fold lower, 59.3 nM
- C[C@H](Nc1cc(N2CCOCC2)ncn1)[C@@H](Cc1ccc(Cl)cc1)c1cccc(Br)c1 — within 1.5-fold, 69.3 nM
- C[C@H](Nc1cc(OC2CCCCC2)ncn1)[C@@H](Cc1ccc(Cl)cc1)c1cccc(Br)c1 — within 1.5-fold, 95.3 nM
- C[C@H](Nc1cc(N2CCCCC2)nc(C(F)(F)F)n1)[C@@H](Cc1ccc(Cl)cc1)c1cccc(Br)c1 — 2-fold higher, 196 nM
